The values below come from ChEMBL document CHEMBL4699643, “γ-Ketobenzyl-Modified Nucleoside Triphosphate Prodrugs as Potential Antivirals” (J Med Chem, 2020).

A short description of data set [1]: Stability in human CEM/0 cell extract assessed as parent compound remaining up to 98 hrs by HPLC analysis. It counts as ADME, tissue-based, CCRF-CEM. To be noted: read-out: Stabilty. Put shortly: (§1)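 Extract preparation: CEM CD4⁺ T-cells grown in RPMI-1640 to ~3 × 10⁶ cells/mL, washed in cold PB, resuspended at 10⁸ cells/mL, sonicated, clarified at 10,000 rpm and stored at −80 °C. Compounds from 50 mM DMSO stock (diluted to 6.0 mM in DMSO) incubated in the extract. Reactions stopped with THF, put on ice, centrifuged and filtered.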

Data set [2] can be described thus: Prodrug conversion in PBS buffer at pH 7.3 assessed as pig liver esterase-mediated cleavage of ketobenzyl-residue measured over 800 hrs by HPLC analysis. To be noted: pH 7.3, 800 h. It is filed as ADME, Sus scrofa.
Data set [3] concerns Human immunodeficiency virus 1. As to the kind of experiment: Antiviral activity against HIV1 3B infected in human CEM/0 cells assessed as inhibition of virus-induced syncytia cell formation measured after 4 to 5 days by microscopic analysis. It counts as functional, organism-based. Conditions: Human immunodeficiency virus 1, 3B, CCRF-CEM; call rule not given here. Put shortly:
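Syncytium-inhibition assay in wild-type CEM/0 or TK-deficient CEM/TK⁻ cells, ~3 × 10⁵ cells/mL, infected with 100 CCID₅₀/mL HIV-1(III_B) or HIV-2(ROD), with serial compound dilutions. Incubated 4−5 days at 37 °C in humidified CO₂ atmosphere. Giant cells scored microscopically; EC₅₀ is the concentration halving HIV-induced giant cell formation. Values are the mean ± SD of n = 2−3 independent experiments.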

Data set [4] relates to Human immunodeficiency virus 2. Kind of data set: Antiviral activity against HIV2 ROD infected in human TK-deficient […] cells assessed as inhibition of viral-induced giant cell formation incubated for 4 to 5 days by microscopy. Conditions: Human immunodeficiency virus 2, ISOLATE ROD.
The nature of data set [5]: Chemical stability of compound in PBS at pH 7.3 by RP18-HPLC analysis. It counts as physicochemical. Conditions: buffer. Put shortly:
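From 50 mM DMSO stocks, diluted to 1.9 mM hydrolysis solutions in water/DMSO. Reaction started by adding phosphate buffer (50 mM, pH 7.3; 25 mM also stated). Incubated at 37 °C with time-course sampling. Starting material and products (γ-kb-NTP, d4TDP, thymine) followed by analytical rp18 HPLC, from which t½ was calculated.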

In data set [6] the test system is Human immunodeficiency virus 2. Kind of data set: Antiviral activity against HIV2 ROD infected in human CEM/0 cells assessed as inhibition of virus-induced syncytia cell formation measured after 4 to 5 days by microscopic analysis. To be noted: Human immunodeficiency virus 2, ISOLATE ROD, CCRF-CEM.
The nature of data set [7]: Cytotoxicity against human CEM/0 CD4+ T cells assessed as reduction in cell viability. It is filed as cell-based, CCRF-CEM. In outline: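 Cytostatic readout: CC₅₀ is the compound concentration inhibiting CEM CD4⁺ T-cell proliferation by 50%. Values are the mean ± SD of n = 2−3 independent experiments.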
The nature of data set [8]: Substrate activity at human DNA polymerase gamma assessed as increase in primer extension incubated at 37 degC for 60 mins and at 80 degC for 3 mins in presence of fluorescent-lebelled dATP, dCTP and dGTP by PAGE analysis. It is filed as ADME. Conditions: 1.05 h, time 63 min. In outline: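 Human DNA polymerase γ (4 U) with Cy3-primer/template duplex 0.20 μM in 60 mM Tris-HCl pH 8, 5 mM MgOAc, 1.0 mM DTT, 0.1 mM spermine, 0.01% BSA. Preincubated 5 min at 37 °C without nucleotides, then run 60 min at 37 °C with nucleotides 250 μM, then 80 °C for 3 min. Denaturing 15% PAGE with fluorescence imaging.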

Data set [9] in a line: Stability of compound in human CEM/0 cell extract assessed as half life by RP18-HPLC analysis. It counts as ADME, tissue-based, CCRF-CEM. Put shortly:
as §1

The nature of data set [10]: Substrate activity at HIV reverse transcriptase assessed as increase in primer extension incubated at 37 degC for 15 mins in presence of radiolabeled dATP, dCTP, and dGTP by PAGE analysis. Conditions: human immunodeficiency virus, 0.25 h. It counts as ADME. Put shortly:
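Template 30-mer annealed to a ³²P-labelled 25-mer primer (95 °C, then cooled to −20 °C over 3 h; 20 mM Tris-HCl pH 7.6, 50 mM NaCl). Reaction: 50 mM Tris-HCl pH 8.6, 10 mM MgCl₂, 40 mM KCl, nucleotides 66 μM, HIV-RT 0.2 U, duplex 0.32 μM. Run 15 min at 37 °C, stopped at 80 °C for 3 min. Resolved on denaturing 15% PAGE and read by phosphorimaging.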

For the molecule `CCCCCCCCCC(=O)c1ccc(COP(=O)(O)OP(=O)(O)OP(=O)(O)OC[C@H]2O[C@@H](n3cc(C)c(=O)[nH]c3=O)C[C@@H]2O)cc1`, the remaining at 98 h in data set [1] amounted to 98%. For the same molecule, in data set [2], the Drug metabolism result was “Metabolite_Notdetected”. Further, the 50% effective concentration (EC50) (as a rule, the concentration that produces a half-maximal response) was 6.6 µM in data set [3], greater than 10 µM in data set [4] and 8.8 µM in data set [6]. Moreover, the Stabilty result in data set [5] is given as “Stable”. Moreover, the CC50 (commonly the concentration at which the toxic effect on the cells reaches its halfway point) in data set [7] came out at 10 µM. Besides, the Activity result in data set [8] is reported as “Not Active”; in data set [10], “Active”. Further, the half-life (in general, the time in which the quantity being followed falls by half) in data set [9] was greater than 30 h.
